Reference: ChEMBL document CHEMBL1136183, “Antitumor agents. Part 226: synthesis and cytotoxicity of 2-phenyl-4-quinolone acetic acids and their esters” (Bioorg Med Chem Lett, 2003)
Converted amounts (≈) assume the structure as drawn. The source made the active and inactive calls. The rule behind the calls is not given here.

Columns and labels:
[1] = test system: KB; assay: In vitro cytotoxicity evaluated against human epidermoid nasopharynx carcinoma (KB cell line); type: functional; conditions: read-out: ED50 (the source's name)
How it was run: (§1)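 SRB assay on human tumour cell lines. Absorbance read at 562 nm and compared with untreated cells. ED50 is the concentration giving a 50% reduction in absorbance.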

[2] = test system: A549; assay: In vitro percent inhibition evaluated against human lung cancer (A549 cell line) at >20 ug/mL; type: functional
How it was run: (§2)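 Same SRB cytotoxicity assay, absorbance at 562 nm versus untreated cells. Value is the percentage inhibition at the concentration tested.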

[3] = test system: MCF7; assay: In vitro cytotoxicity evaluated against human breast cancer (MCF-7 cell line); type: functional; conditions: read-out: ED50 (the source's name); how it was run: as §1
[4] = test system: HOS; assay: In vitro cytotoxicity evaluated against human bone carcinoma (HOS cell line); type: functional; conditions: read-out: ED50 (the source's name); how it was run: as §1
[5] = test system: SK-MEL-2; assay: In vitro percent inhibition evaluated against human melanoma cancer (SKMEL-2 cell line) at >20 ug/mL; type: functional; how it was run: as §2
[6] = test system: A549; assay: In vitro cytotoxicity evaluated against human lung cancer (A549 cell line); type: functional; conditions: read-out: ED50 (the source's name); how it was run: as §1
[7] = test system: SK-MEL-2; assay: In vitro cytotoxicity evaluated against human melanoma cancer (SKMEL-2 cell line); type: functional; conditions: read-out: ED50 (the source's name); how it was run: as §1
[8] = test system: 1A9; assay: In vitro cytotoxicity evaluated against human ovarian cancer (1A9 cell line); type: functional; conditions: read-out: ED50 (the source's name); how it was run: as §1
[9] = test system: MCF7; assay: In vitro percent inhibition evaluated against human breast cancer (MCF-7 cell line) at >20 ug/mL; type: functional; how it was run: as §2
[10] = target: Tubulin alpha chain (Sus scrofa, UniProt P02550); assay: Inhibitory concentration required against tubulin polymerization determined using tubulin assay; type: functional
How it was run: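 Tubulin polymerization assay. IC50 is the concentration that inhibits extent of assembly by 50% after 20 min at 26 °C. At least two independent experiments per compound.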

[11] = test system: HOS; assay: In vitro percent inhibition evaluated against human bone carcinoma (HOS cell line) at >20 ug/mL; type: functional; how it was run: as §2
[12] = test system: U-87 MG; assay: In vitro cytotoxicity evaluated against human glioblastoma carcinoma (U87-MG cell line); NA is not active; type: functional, cell-based; conditions: U-87MG ATCC; how it was run: as §1
[13] = test system: KB; assay: In vitro percent inhibition evaluated against human epidermoid nasopharynx carcinoma (KB cell line) at >20 ug/mL; type: functional; how it was run: as §2
[14] = test system: 1A9; assay: In vitro cytotoxicity evaluated against human ovarian cancer (1A9 cell line); NA is not active; type: functional, cell-based; how it was run: as §1
[15] = test system: HOS; assay: In vitro cytotoxicity evaluated against human bone carcinoma (HOS cell line); NA is not active; type: functional, cell-based; how it was run: as §1
[16] = test system: KB; assay: In vitro cytotoxicity evaluated against human epidermoid nasopharynx carcinoma (KB cell line); NA is not active; type: functional, cell-based; how it was run: as §1
[17] = test system: 1A9; assay: In vitro percent inhibition evaluated against human ovarian cancer (1A9 cell line) at >20 ug/mL; type: functional; how it was run: as §2
[18] = test system: U-87 MG; assay: In vitro cytotoxicity evaluated against human glioblastoma carcinoma (U87-MG cell line); type: functional, U-87MG ATCC; conditions: read-out: ED50 (the source's name); how it was run: as §1
[19] = test system: U-87 MG; assay: In vitro percent inhibition evaluated against human glioblastoma carcinoma (U87-MG cell line) at >20 ug/mL; type: functional, U-87MG ATCC; how it was run: as §2
[20] = test system: A549; assay: In vitro cytotoxicity evaluated against human lung cancer (A549 cell line); NA is not active; type: functional, cell-based; how it was run: as §1

Sequence of Tubulin alpha chain (P02550 whole entry, looked up): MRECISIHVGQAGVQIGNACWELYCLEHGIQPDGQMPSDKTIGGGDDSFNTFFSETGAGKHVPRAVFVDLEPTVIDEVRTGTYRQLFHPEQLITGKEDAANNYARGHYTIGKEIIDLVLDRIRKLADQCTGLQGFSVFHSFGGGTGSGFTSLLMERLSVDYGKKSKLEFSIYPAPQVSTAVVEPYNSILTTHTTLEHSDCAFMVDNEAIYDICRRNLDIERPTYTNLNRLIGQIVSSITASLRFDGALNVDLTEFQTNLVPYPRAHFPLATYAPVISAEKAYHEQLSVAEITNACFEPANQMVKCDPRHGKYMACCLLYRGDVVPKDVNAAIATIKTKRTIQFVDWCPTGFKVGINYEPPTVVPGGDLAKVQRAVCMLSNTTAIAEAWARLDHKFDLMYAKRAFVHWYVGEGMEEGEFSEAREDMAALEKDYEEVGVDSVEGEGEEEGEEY

`COC(=O)Cc1cccc2c(O)cc(-c3ccccc3F)nc12` showed an EC50 [1] greater than 10 µg/mL, an Inhibition [2] of 22% and an EC50 [3] greater than 10 µg/mL. The EC50 [4] was greater than 10 µg/mL, the Inhibition [5] was 11% and the EC50 [6] was greater than 10 µg/mL. The EC50 [7] was greater than 10 µg/mL, the EC50 [8] was 7.5 µg/mL (≈ 24.1 µM) and the Inhibition [9] was 14%. For the same compound, the IC50 [10] was 5.5 µM, the Inhibition [11] was 18% and the ED50 [12] was “inactive”. The Inhibition [13] was 29%.
`O=C(O)Cc1cccc2nc(-c3ccccc3F)cc(O)c12` was tested, and the ED50 [14] was “inactive”, the Inhibition [2] was 8% and the EC50 [3] was greater than 20 µg/mL. For the same compound, the Inhibition [5] was 9%, the EC50 [6] was greater than 20 µg/mL and the EC50 [7] was greater than 20 µg/mL. For the same compound, the Inhibition [9] was 7%, the IC50 [10] was greater than 40 µM and the ED50 [15] was “inactive”. The ED50 [12] was “inactive” and the ED50 [16] was “inactive”.
`O=C(O)Cc1ccc2c(O)cc(-c3ccccc3F)nc2c1` gave an EC50 [1] greater than 20 µg/mL, an Inhibition [2] of 21% and an EC50 [3] greater than 20 µg/mL. For the same compound, the Inhibition [17] was 15%, the Inhibition [5] was 14% and the EC50 [6] was greater than 20 µg/mL. It also gave an EC50 [7] greater than 20 µg/mL, an EC50 [8] greater than 20 µg/mL and an Inhibition [9] of 13%. For the same compound, the IC50 [10] was 10 µM, the ED50 [15] was “inactive” and the ED50 [12] was “inactive”. The Inhibition [13] was 8%.
Compound `O=C(O)Cc1ccc2nc(-c3ccccc3F)cc(O)c2c1` has an EC50 [1] greater than 20 µg/mL, an Inhibition [2] of 24% and an EC50 [18] greater than 20 µg/mL. The Inhibition [19] was 9%, the EC50 [3] was greater than 20 µg/mL and the EC50 [4] was greater than 20 µg/mL. The Inhibition [17] was 37%, the Inhibition [5] was 17% and the EC50 [6] was greater than 20 µg/mL. The EC50 [7] was greater than 20 µg/mL, the EC50 [8] was greater than 20 µg/mL and the Inhibition [9] was 16%. The IC50 [10] was 5.2 µM, the Inhibition [11] was 15% and the Inhibition [13] was 36%.
In the case of `O=C(O)Cc1cccc2c(O)cc(-c3ccccc3)nc12`, the EC50 [1] is reported as 0.04 µg/mL (≈ 0.143 µM), the EC50 [18] is reported as 0.12 µg/mL (≈ 0.43 µM) and the EC50 [3] is reported as 0.44 µg/mL (≈ 1.58 µM). It also gave an EC50 [4] of 0.07 µg/mL (≈ 0.251 µM), an EC50 [6] of 0.11 µg/mL (≈ 0.394 µM) and an EC50 [7] of 0.06 µg/mL (≈ 0.215 µM). For the same compound, the EC50 [8] was 0.04 µg/mL (≈ 0.143 µM) and the IC50 [10] was greater than 40 µM.
In the case of `COC(=O)Cc1cccc2c(O)cc(-c3ccccc3)nc12`, the EC50 [1] is reported as greater than 20 µg/mL, the EC50 [3] is reported as greater than 20 µg/mL and the EC50 [4] is reported as greater than 20 µg/mL. For the same compound, the Inhibition [17] was 30%, the Inhibition [5] was 12% and the EC50 [7] was greater than 20 µg/mL. It also gave an EC50 [8] greater than 20 µg/mL, an Inhibition [9] of 15% and an IC50 [10] of 30 µM. For the same compound, the Inhibition [11] was 7%, the ED50 [12] was “inactive” and the Inhibition [13] was 8%. The ED50 [20] was “inactive”.
With `O=C(O)Cc1cccc2c(O)cc(-c3ccccc3F)nc12` the EC50 [1] was 0.03 µg/mL (≈ 0.101 µM), the EC50 [18] was 0.07 µg/mL (≈ 0.235 µM) and the EC50 [3] was 0.12 µg/mL (≈ 0.404 µM). The EC50 [4] was 0.04 µg/mL (≈ 0.135 µM), the EC50 [6] was 0.06 µg/mL (≈ 0.202 µM) and the EC50 [7] was 0.05 µg/mL (≈ 0.168 µM). For the same compound, the EC50 [8] was 0.02 µg/mL (≈ 0.0673 µM) and the IC50 [10] was greater than 40 µM.
